Test results published in ChEMBL document CHEMBL1138795, “Inhibition of nucleoside transport by new analogues of 4-nitrobenzylthioinosine: replacement of the ribose moiety by substituted benzyl groups” (J Med Chem, 2004).

Columns and labels:
[1] = biological target: T1, Equilibrative nucleoside transporter 1 (Homo sapiens) (UniProt Q99808); experiment: Displacement of [3H]NBTI from human erythrocyte membrane at 10 uM
T1 sequence (whole entry): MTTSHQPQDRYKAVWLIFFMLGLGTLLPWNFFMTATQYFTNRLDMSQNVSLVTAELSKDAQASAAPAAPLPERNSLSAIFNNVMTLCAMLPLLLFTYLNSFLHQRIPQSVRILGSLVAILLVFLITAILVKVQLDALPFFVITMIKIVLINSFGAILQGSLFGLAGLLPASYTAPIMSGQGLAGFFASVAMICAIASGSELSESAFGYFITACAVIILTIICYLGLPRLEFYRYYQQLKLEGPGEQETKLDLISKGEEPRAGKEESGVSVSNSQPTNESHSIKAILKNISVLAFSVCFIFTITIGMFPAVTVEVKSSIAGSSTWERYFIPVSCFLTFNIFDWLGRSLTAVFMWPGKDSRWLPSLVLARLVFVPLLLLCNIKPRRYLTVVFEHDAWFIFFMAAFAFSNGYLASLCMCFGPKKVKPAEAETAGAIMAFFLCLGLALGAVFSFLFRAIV
In short: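 Human erythrocyte ghost membranes (whole blood lysed in 10 mM MgCl2/10 mM Tris-HCl pH 8.0, repeated water washes, resuspended in 50 mM Tris-HCl pH 7.4, stored −80 °C) incubated to equilibrium at 25 °C with [3H]NBTI (KD 0.59 nM). Test compound at a single 10 μM concentration. Result expressed as percent displacement of specific radioligand binding.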

[2] = biological target: T2, Equilibrative nucleoside transporter 1 (Homo sapiens, UniProt Q99808); experiment: Inhibition of [3H]NBTI binding to nucleoside transport protein of human erythrocyte membrane
T2 sequence (Q99808 whole entry): T1 sequence (whole entry)
In short: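 Equilibrium displacement of [3H]NBTI (KD 0.59 nM) from human erythrocyte ghost membranes at 25 °C. Membranes prepared by hypotonic lysis in Tris-HCl/MgCl2 pH 8.0 and resuspended in 50 mM Tris-HCl pH 7.4. Compounds giving ≥50% inhibition at 10 μM were run over a concentration range. IC50 values were converted to Ki, n = 3, reported with SEM.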

Row | SMILES | Binding activity [1] | Ki [2]
1 | COc1cc(Cn2cnc3c(SCc4ccc([N+](=O)[O-])cc4)ncnc32)cc(OC)c1 | 47% | 
2 | O=[N+]([O-])c1ccc(CSc2ncnc3c2ncn3Cc2ccccc2-c2ccc(O)cc2)cc1 |  | 154 nM
3 | O=[N+]([O-])c1ccc(CSc2ncnc3c2ncn3Cc2ccccc2-c2cccs2)cc1 |  | 129 nM
4 | O=[N+]([O-])c1ccc(CSc2ncnc3c2ncn3Cc2c(Cl)cccc2Cl)cc1 | 6% | 
5 | O=[N+]([O-])c1ccc(CSc2ncnc3c2ncn3Cc2c(F)cccc2F)cc1 | 32% | 
6 | O=[N+]([O-])c1ccc(CSc2ncnc3c2ncn3Cc2ccccc2-c2ccccc2O)cc1 |  | 196 nM
7 | O=[N+]([O-])c1ccc(CSc2ncnc3c2ncn3Cc2cc(F)ccc2F)cc1 |  | 1640 nM
8 | O=[N+]([O-])c1ccc(CSc2ncnc3c2ncn3Cc2ccccc2-c2ccc(F)cc2)cc1 |  | 93 nM
9 | O=[N+]([O-])c1ccc(CSc2ncnc3c2ncn3Cc2ccc(F)cc2F)cc1 |  | 4880 nM
10 | O=[N+]([O-])c1ccc(CSc2ncnc3c2ncn3Cc2ccccc2-c2ccc(C(F)(F)F)cc2)cc1 |  | 39 nM
11 | CC(C)(C)OC(=O)Nc1ccccc1Cn1cnc2c(SCc3ccc([N+](=O)[O-])cc3)ncnc21 |  | 422 nM
12 | COc1ccc(-c2ccccc2Cn2cnc3c(SCc4ccc([N+](=O)[O-])cc4)ncnc32)cc1 |  | 104 nM
13 | Cc1ccccc1-c1ccccc1Cn1cnc2c(SCc3ccc([N+](=O)[O-])cc3)ncnc21 |  | 126 nM
14 | O=[N+]([O-])c1ccc(CSc2ncnc3c2ncn3CCCc2ccccc2)cc1 |  | 488 nM
15 | O=[N+]([O-])c1ccc(CSc2ncnc3c2ncn3Cc2ccccc2-c2ccccc2)cc1 |  | 281 nM
16 | O=[N+]([O-])c1ccc(CSc2ncnc3c2ncn3Cc2ccccn2)cc1 | 42% | 
17 | O=[N+]([O-])c1ccc(CSc2ncnc3c2ncn3Cc2ccccc2-c2cccc(O)c2)cc1 |  | 196 nM
18 | O=[N+]([O-])c1ccc(CSc2ncnc3c2ncn3Cc2cccc(F)c2F)cc1 | 32% | 
19 | O=[N+]([O-])c1ccc(CSc2ncnc3c2ncn3Cc2ccccc2-c2cccc(C(F)(F)F)c2)cc1 |  | 86 nM
20 | O=[N+]([O-])c1ccc(CSc2ncnc3c2ncn3Cc2ccccc2O)cc1 |  | 39 nM
21 | COc1ccccc1-c1ccccc1Cn1cnc2c(SCc3ccc([N+](=O)[O-])cc3)ncnc21 |  | 225 nM
22 | O=[N+]([O-])c1ccc(CSc2ncnc3c2ncn3Cc2cc(F)cc(F)c2)cc1 |  | 1540 nM
23 | COc1ccccc1Cn1cnc2c(SCc3ccc([N+](=O)[O-])cc3)ncnc21 |  | 110 nM
24 | O=[N+]([O-])c1ccc(CSc2ncnc3c2ncn3CCc2ccccc2)cc1 |  | 2200 nM
25 | O=[N+]([O-])c1ccc(CSc2ncnc3c2ncn3Cc2cccc(C(F)(F)F)c2)cc1 |  | 2170 nM
26 | O=[N+]([O-])c1ccc(CSc2ncnc3c2ncn3Cc2ccccc2F)cc1 | 38% | 
27 | O=[N+]([O-])c1ccc(CSc2ncnc3c2ncn3Cc2ccccc2-c2ccccc2F)cc1 |  | 111 nM
28 | Nc1ccccc1Cn1cnc2c(SCc3ccc([N+](=O)[O-])cc3)ncnc21 |  | 124 nM
29 | COc1cccc(-c2ccccc2Cn2cnc3c(SCc4ccc([N+](=O)[O-])cc4)ncnc32)c1 |  | 221 nM
30 | O=[N+]([O-])c1ccc(CSc2ncnc3c2ncn3Cc2ccccc2-c2ccsc2)cc1 |  | 89 nM

More lines, now with the values ahead:

Row | Binding activity [1] | Ki [2] | SMILES
31 |  | 2710 nM | O=[N+]([O-])c1ccc(CSc2ncnc3c2ncn3Cc2cccnc2)cc1
32 |  | 236 nM | O=[N+]([O-])c1ccc(CSc2ncnc3c2ncn3Cc2ccc(Cl)cc2)cc1
33 |  | 653 nM | O=[N+]([O-])c1ccc(CSc2ncnc3c2ncn3Cc2ccc(F)c(F)c2)cc1
34 |  | 212 nM | O=[N+]([O-])c1ccc(CSc2ncnc3c2ncn3Cc2cccc(Cl)c2)cc1
35 | 44% |  | O=[N+]([O-])c1ccc(CSc2ncnc3c2ncn3Cc2ccccc2Cl)cc1
36 |  | 264 nM | COc1cccc(Cn2cnc3c(SCc4ccc([N+](=O)[O-])cc4)ncnc32)c1
37 |  | 361 nM | O=[N+]([O-])c1ccc(CSc2ncnc3c2ncn3Cc2cccc(F)c2)cc1
38 | 24% |  | O=[N+]([O-])c1ccc(CSc2ncnc3c2ncn3Cc2ccc(OC(F)(F)F)cc2)cc1
39 |  | 3340 nM | O=[N+]([O-])c1ccc(CSc2ncnc3c2ncn3Cc2ccc(F)cc2)cc1
40 |  | 153 nM | O=[N+]([O-])c1ccc(CSc2ncnc3c2ncn3Cc2cccc(O)c2)cc1
41 |  | 563 nM | COc1ccc(Cn2cnc3c(SCc4ccc([N+](=O)[O-])cc4)ncnc32)cc1
42 |  | 200 nM | O=[N+]([O-])c1ccc(CSc2ncnc3c2ncn3Cc2ccc([N+](=O)[O-])cc2)cc1
43 |  | 2170 nM | O=[N+]([O-])c1ccc(CSc2ncnc3c2ncn3Cc2ccncc2)cc1
44 |  | 130 nM | O=[N+]([O-])c1ccc(CSc2ncnc3c2ncn3Cc2ccc(I)cc2)cc1
45 |  | 711 nM | Cc1ccc(Cn2cnc3c(SCc4ccc([N+](=O)[O-])cc4)ncnc32)cc1
46 | 34% |  | O=[N+]([O-])c1ccc(CSc2ncnc3c2ncn3Cc2ccc(Cl)c(Cl)c2)cc1
